Test results reported in ChEMBL document CHEMBL1144033, “Novel trans-3,4-dimethyl-4-(3-hydroxyphenyl)piperidines as mu opioid receptor antagonists with improved opioid receptor selectivity profiles” (Bioorg Med Chem Lett, 2008).
Active and inactive are the calls of the source. The calls are words filed in the database; no cut-off is given here.

What was measured:
[1] = molecular target: T1, Kappa-type opioid receptor (Homo sapiens, UniProt P41145); experiment: Displacement of [3H]diprenorphine from human cloned kappa opioid receptor
T1 sequence (P41145 whole entry): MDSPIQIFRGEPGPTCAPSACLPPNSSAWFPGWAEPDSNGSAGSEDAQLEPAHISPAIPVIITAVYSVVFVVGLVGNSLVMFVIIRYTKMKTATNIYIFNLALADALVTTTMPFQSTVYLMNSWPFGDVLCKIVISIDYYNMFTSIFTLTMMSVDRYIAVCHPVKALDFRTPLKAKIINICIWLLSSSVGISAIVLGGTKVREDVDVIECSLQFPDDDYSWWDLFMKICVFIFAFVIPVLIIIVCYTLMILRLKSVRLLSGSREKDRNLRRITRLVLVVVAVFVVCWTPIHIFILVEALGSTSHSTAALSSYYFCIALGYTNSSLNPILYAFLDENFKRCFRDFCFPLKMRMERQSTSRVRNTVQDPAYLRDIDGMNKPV

[2] = system: Mus musculus; experiment: Antagonist activity on morphine-induced physical dependence in Swiss Webster mouse at 10 mg/kg, po; type: functional, organism-based; parameters: dose 10 mg/kg
[3] = system: Mus musculus; experiment: Antagonist activity on morphine-induced gastrointestinal antitransit effect in Swiss Webster mouse at 0.1 mg/kg, sc after 1 hr; type: functional; parameters: scale not given: the % may be the effect or the level left; conditions: route subcutaneous
Method in brief: (§1)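 Male Swiss-Webster mice (20-25 g), fasted overnight, got vehicle (10% DMSO:20% cremophor EL:70% saline) or compound s.c. Morphine (3 mg/kg s.c.) followed 25 min later. After a further 10 min, mice received 0.3 mL charcoal meal (charcoal:flour:water 1:2:8, w/w/v). Small intestine removed 25 min later; %GIT = charcoal leading-edge distance/intestine length ×100.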

[4] = system: Mus musculus; experiment: Antagonist activity on morphine-induced gastrointestinal antitransit effect in Swiss Webster mouse at 0.3 mg/kg, po after 1 hr; type: functional, organism-based; parameters: dose 0.3 mg/kg
[5] = system: Mus musculus; experiment: Antagonist activity on morphine-induced gastrointestinal antitransit effect in Swiss Webster mouse at 1 mg/kg, sc after 1 hr; type: functional; parameters: scale not given: the % may be the effect or the level left; conditions: route subcutaneous; method in brief: as §1
[6] = molecular target: T1, Kappa-type opioid receptor; experiment: Displacement of [3H]diprenorphine from human cloned kappa opioid receptor at 10 uM
[7] = molecular target: T2, Delta-type opioid receptor (Homo sapiens, UniProt P41143); experiment: Displacement of [3H]diprenorphine from human cloned delta opioid receptor
T2 sequence (P41143 whole entry): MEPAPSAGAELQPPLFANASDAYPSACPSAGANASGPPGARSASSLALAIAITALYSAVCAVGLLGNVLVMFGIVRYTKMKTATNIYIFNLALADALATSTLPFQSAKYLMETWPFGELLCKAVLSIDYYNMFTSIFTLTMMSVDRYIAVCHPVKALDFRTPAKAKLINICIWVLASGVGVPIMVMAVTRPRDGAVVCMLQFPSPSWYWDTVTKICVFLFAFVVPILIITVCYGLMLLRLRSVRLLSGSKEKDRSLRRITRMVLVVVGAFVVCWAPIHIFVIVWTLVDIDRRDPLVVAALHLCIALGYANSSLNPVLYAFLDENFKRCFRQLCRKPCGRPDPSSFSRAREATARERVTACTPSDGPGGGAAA

[8] = molecular target: T2, Delta-type opioid receptor; experiment: Displacement of [3H]diprenorphine from human cloned delta opioid receptor at 10 uM
[9] = molecular target: Mu-type opioid receptor (Homo sapiens) (UniProt P35372); experiment: Displacement of [3H]diprenorphine from human cloned mu opioid receptor at 10 uM
Mu-type opioid receptor (Homo sapiens), sequence (P35372 whole entry): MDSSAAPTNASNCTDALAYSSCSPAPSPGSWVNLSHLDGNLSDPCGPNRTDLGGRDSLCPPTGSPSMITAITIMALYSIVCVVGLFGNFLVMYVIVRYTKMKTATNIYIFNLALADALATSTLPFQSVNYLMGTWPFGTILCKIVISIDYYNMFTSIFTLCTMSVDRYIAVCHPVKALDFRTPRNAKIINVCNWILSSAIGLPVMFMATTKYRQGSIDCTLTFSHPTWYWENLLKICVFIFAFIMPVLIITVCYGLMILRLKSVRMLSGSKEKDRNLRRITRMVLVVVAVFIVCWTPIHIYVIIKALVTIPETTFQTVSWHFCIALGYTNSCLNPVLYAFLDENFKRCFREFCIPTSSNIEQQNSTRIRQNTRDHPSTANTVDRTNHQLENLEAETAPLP

CC(C)CN(C(=O)CCN1CC[C@@](C)(c2cccc(O)c2)[C@@H](C)C1)[C@@H](Cc1ccccc1)C(=O)O
Ki [1]: 2200 nM

C[C@H]1CN(C[C@H](Cc2ccccc2)C(=O)N[C@@H](CCCCN)C(=O)O)CC[C@@]1(C)c1cccc(O)c1
Activity [2]: inactive | Activity [3]: 64% | Activity [4]: Active | Activity [5]: 82%

C[C@H]1CN(CCC(=O)N(CCc2ccccc2)[C@@H](Cc2ccccc2)C(=O)O)CC[C@@]1(C)c1cccc(O)c1
Ki [1]: 1200 nM

CCN(C(=O)CCN1CC[C@@](C)(c2cccc(O)c2)[C@@H](C)C1)[C@@H](Cc1ccccc1)C(=O)O
inhibition [6]: 44% | Ki [7]: 510 nM

C[C@H]1CN(CCC(=O)N[C@@H](CC2CCCCC2)C(=O)O)CC[C@@]1(C)c1cccc(O)c1
inhibition [6]: 44% | Ki [7]: 170 nM

C[C@H]1CN(C[C@H](Cc2ccccc2)C(=O)N[C@@H](Cc2ccccc2)C(=O)O)CC[C@@]1(C)c1cccc(O)c1
Ki [1]: 250 nM | Ki [7]: 15 nM

C[C@H](NC(=O)[C@@H](Cc1ccccc1)CN1CC[C@@](C)(c2cccc(O)c2)[C@@H](C)C1)C(=O)O
Ki [1]: 67 nM | Ki [7]: 22 nM

C[C@H]1CN(C[C@H](Cc2ccccc2)C(=O)NCC(=O)O)CC[C@@]1(C)c1cccc(O)c1 [ALVIMOPAN]
Ki [1]: 100 nM | Activity [3]: 69% | Ki [7]: 12 nM

C[C@H]1CN(CCC(=O)N(Cc2cccc(Cl)c2)[C@@H](Cc2ccccc2)C(=O)O)CC[C@@]1(C)c1cccc(O)c1
Ki [1]: 460 nM | Ki [7]: 24 nM

C[C@H]1CN(CCC(=O)N(Cc2ccccc2)[C@@H](Cc2ccccc2)C(=O)O)CC[C@@]1(C)c1cccc(O)c1
Ki [1]: 550 nM | Ki [7]: 39 nM

C[C@H]1CN(CCC(=O)N[C@@H](CCc2ccccc2)C(=O)O)CC[C@@]1(C)c1cccc(O)c1
Ki [1]: 690 nM | Ki [7]: 360 nM

C[C@H]1CN(CCC(=O)N(Cc2ccc(-c3ccccc3)cc2)[C@@H](Cc2ccccc2)C(=O)O)CC[C@@]1(C)c1cccc(O)c1
Ki [1]: 230 nM | Ki [7]: 52 nM

C[C@H]1CN(C[C@H](Cc2ccccc2)C(=O)N[C@@H](CC2CCCCC2)C(=O)O)CC[C@@]1(C)c1cccc(O)c1
Ki [1]: 720 nM | Ki [7]: 15 nM

C[C@H]1CN(CCC(=O)N(c2ccccc2)[C@@H](Cc2ccccc2)C(=O)O)CC[C@@]1(C)c1cccc(O)c1
Ki [1]: 1400 nM | Ki [7]: 67 nM

C[C@H]1CN(CCC(=O)N[C@@H](CCCCN)C(=O)O)CC[C@@]1(C)c1cccc(O)c1
inhibition [6]: 3% | inhibition [8]: 11% | inhibition [9]: 45%

C[C@H]1CN(CCC(=O)N[C@@H](Cc2ccccc2)C(=O)O)CC[C@@]1(C)c1cccc(O)c1
inhibition [6]: 39% | Ki [7]: 990 nM

C[C@H]1CN(CCC(=O)N[C@@H](Cc2ccc(-c3ccccc3)cc2)C(=O)O)CC[C@@]1(C)c1cccc(O)c1
Ki [1]: 1100 nM | Ki [7]: 160 nM

C[C@@H](NC(=O)[C@@H](Cc1ccccc1)CN1CC[C@@](C)(c2cccc(O)c2)[C@@H](C)C1)C(=O)O
Ki [1]: 910 nM | Ki [7]: 74 nM

C[C@H]1CN(CCC(=O)N(CC2CC2)[C@@H](Cc2ccccc2)C(=O)O)CC[C@@]1(C)c1cccc(O)c1
Ki [1]: 2200 nM | Ki [7]: 100 nM

C[C@H]1CN(C[C@H](Cc2ccccc2)C(=O)N[C@@H](CCc2ccccc2)C(=O)O)CC[C@@]1(C)c1cccc(O)c1
Ki [1]: 510 nM | Ki [7]: 10 nM

C[C@H]1CN(C[C@H](Cc2ccccc2)C(=O)N[C@@H](Cc2ccc3ccccc3c2)C(=O)O)CC[C@@]1(C)c1cccc(O)c1
Ki [1]: 240 nM | Ki [7]: 3.2 nM

C[C@H]1CN(C[C@H](Cc2ccccc2)C(=O)N[C@@H](Cc2ccc(-c3ccccc3)cc2)C(=O)O)CC[C@@]1(C)c1cccc(O)c1
Ki [1]: 160 nM | Ki [7]: 8.3 nM

C[C@H]1CN(C[C@H](Cc2ccccc2)C(=O)N[C@@H](Cc2cccc3ccccc23)C(=O)O)CC[C@@]1(C)c1cccc(O)c1
Ki [1]: 83 nM | Ki [7]: 31 nM

C[C@H]1CN(CCC(=O)NCC(=O)O)CC[C@@]1(C)c1cccc(O)c1
inhibition [6]: 4% | inhibition [8]: 5% | inhibition [9]: 20%

C[C@H]1CN(C[C@H](Cc2ccccc2)C(=O)N[C@@H](CCC(=O)O)C(=O)O)CC[C@@]1(C)c1cccc(O)c1
inhibition [6]: 26% | Ki [7]: 360 nM

C[C@H]1CN(CCC(=O)N(C)[C@@H](Cc2ccccc2)C(=O)O)CC[C@@]1(C)c1cccc(O)c1
inhibition [6]: 35% | Ki [7]: 620 nM

C[C@H]1CN(C[C@H](Cc2ccccc2)C(=O)N[C@@H](CC(=O)O)C(=O)O)CC[C@@]1(C)c1cccc(O)c1
inhibition [6]: 27% | Ki [7]: 500 nM
